In ChEMBL document CHEMBL1687689, “Concise syntheses of the abyssinones and discovery of new inhibitors of prostate cancer and MMP-2 expression” (2010):
Activity calls are given as the source filed them. The calls are words filed in the database; no cut-off is given here.

Tests used:
[1] = (§1) Cytotoxicity in human PC3M cells assessed as inhibition of cell proliferation upto 50 uM after 3 days by MTT assay; type: functional, PC-3M
In short: (§2)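 Metastatic variant PC3-M human prostate cancer cells in exponential growth exposed 3 days to 0−50 μM of each racemate or enantiomer; viability by MTT, absorbance at 540 nm. CC50 derived from the concentration-response. For the 50 μM readout, absorbance at 72 h compared with untreated cells at the start (t = 0 h).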

PC-3M [2] = assay: as §1; type: functional; in short: as §2
[3] = Cytotoxicity in human PC3M cells assessed as inhibition of cell proliferation after 3 days by MTT assay; type: functional; details: PC-3M, 72 h; in short: as §2
PC-3M [4] = assay: Inhibition of MMP-2 mRNA expression in human PC3M cells at 3 uM after 3 days by qRT-PCR analysis relative to untreated control; type: functional; details: 72 h

SMILES | fold change (FC) [1] | inhibition (PC-3M [2]) | CC50 [3] [µM] | inhibition at 3 µM (PC-3M [4]) [%]
COc1c(CC=C(C)C)cc([C@@H]2CC(=O)c3ccc(O)cc3O2)cc1CC=C(C)C | 2 | Active | 12 | 
CC(C)=CCc1cc([C@H]2CC(=O)c3ccc(O)cc3O2)ccc1O |  | Active |  | 
CC(C)=CCc1cc(C2CC(=O)c3ccc(O)cc3O2)ccc1O (racemic) |  | Active |  | 
COc1c(CC=C(C)C)cc([C@H]2CC(=O)c3ccc(O)cc3O2)cc1CC=C(C)C |  | Active | 46 | 
CC1(C)C=Cc2cc(C3CC(=O)c4ccc(O)cc4O3)ccc2O1 (racemic) |  | Active |  | 
CC1(C)C=Cc2cc([C@H]3CC(=O)c4ccc(O)cc4O3)ccc2O1 |  | Active |  | 
CC(C)=CCc1cc(C2CC(=O)c3ccc(O)cc3O2)cc2c1OC(C)(C)C=C2 (racemic) |  | Active | 57 | 
CC(C)=CCc1cc([C@H]2CC(=O)c3ccc(O)cc3O2)cc2c1OC(C)(C)C=C2 |  | Active | 42 | 65
CC1(C)C=Cc2cc([C@@H]3CC(=O)c4ccc(O)cc4O3)ccc2O1 |  | Active |  | 
COc1c(CC=C(C)C)cc(C2CC(=O)c3ccc(O)cc3O2)cc1CC=C(C)C (racemic) |  | Active | 33 | 
CC(C)=CCc1cc([C@@H]2CC(=O)c3ccc(O)cc3O2)ccc1O |  | Active |  | 
